Common to all, as to type: functional
The species named for assay [1] is Mus musculus. As to the kind of experiment: Anticholinergic activity in mice. The procedure, abridged: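 Groups of 10 female NMRI mice received a lethal dose of physostigmine (0.825 mg/kg sc). Test substances were given orally 30 min before the physostigmine.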
The species named for assay [2] is Mus musculus. Put plainly: Sedative activity in mice.
The species named for assay [3] is Mus musculus. As to the kind of experiment: Sedative activity relative with respect to clozapine.
Assay [4] is filed under the species Mus musculus. Put plainly: Anticholinergic activity relative with respect to clozapine.
The species named for assay [5] is Rattus norvegicus. As to the kind of experiment: Compound was tested or the anti-tryptamine activity in rats. A digest of the protocol: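 Rats were challenged with tryptamine hydrochloride (16 mg/kg iv), with test substances given ip 30 min beforehand. Activity was scored as absence of clonic front paw movements over a 5 min observation after tryptamine. ED50 was the dose preventing the symptom in half the animals, determined by Probit analysis.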

The species entered for assay [6] is Rattus norvegicus. Put plainly: Compound was tested or the anti-tryptamine activity in rats relative with respect to clozapine. A digest of the protocol:
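Rats dosed ip 30 min before tryptamine hydrochloride 16 mg/kg iv. Effect means front paw clonic movements absent over 5 min observation after tryptamine. ED50 is the dose preventing the symptom in half the animals (Probit analysis); relative activity referenced to clozapine.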

21 molecules from ChEMBL document CHEMBL1123227, “Tricyclic epines. Novel (E)- and (Z)-11H-dibenz[b,e]azepines as potential central nervous system agents. Variation of the basic side chain” (1986) can be followed below.

For the molecule `CN1CCCN(C2=Nc3ccccc3/C(=C/C#N)c3ccccc32)CC1`, the figures for the ED50 in the assay filed under Mus musculus [1] and in the assay filed under Mus musculus [2] were 5.49 mg/kg and more than 21.5 mg/kg, respectively. Moreover, the Relative activity in the assay filed under Mus musculus [3] is less than 0.22; in the assay listed under Mus musculus [4] it was 2.57.
Take `CN1CCCC(COC2=Nc3ccccc3/C(=C/C#N)c3ccccc32)C1` (centres undefined): the results for the median effective dose (ED50) in the assay listed under Mus musculus [1] and in the assay listed under Mus musculus [2] were 5.92 mg/kg and more than 46.4 mg/kg, respectively. Also, the Relative activity in the assay listed under Mus musculus [3] is listed as less than 0.1; in the assay filed under Mus musculus [4], 2.38.
Consider `N#C/C=C1/c2ccccc2N=C(NCCN2CCCC2)c2ccccc21`, for which the 50% effective dose (ED50) was more than 100 mg/kg in the assay listed under Mus musculus [1] and 4.96 mg/kg in the assay listed under Mus musculus [2]. The Relative activity in the assay filed under Mus musculus [3] is 0.96; in the assay filed under Mus musculus [4], less than 0.14.
Regarding `CN1CCC(N(C)C2=Nc3ccccc3/C(=C/C#N)c3ccccc32)CC1`, the 50% effective dose (ED50) was approximately 31.6 mg/kg in the assay filed under Mus musculus [1] and 13.4 mg/kg in the assay listed under Mus musculus [2]. Also, the Relative activity in the assay listed under Mus musculus [3] is reported as 0.35; in the assay listed under Mus musculus [4] it was 0.45.
As to `CCN1CCN(C2=Nc3ccccc3/C(=C\C#N)c3ccccc32)CC1`, the median effective dose (ED50) in the assay filed under Rattus norvegicus [5] was more than 100 mg/kg. Besides, in the assay listed under Rattus norvegicus [6], the Relative activity is less than 0.05.
In the case of `CN1CCN(CCNC2=Nc3ccccc3/C(=C/C#N)c3ccccc32)CC1`, the ED50 was more than 100 mg/kg in the assay listed under Mus musculus [1] and 27.7 mg/kg in the assay filed under Mus musculus [2]. Also, the results for the Relative activity in the assay listed under Mus musculus [3] and in the assay listed under Mus musculus [4] were 0.17 and less than 0.14, respectively.
In the case of `CCN(CC)CCNC1=Nc2ccccc2/C(=C/C#N)c2ccccc21`, the ED50 in the assay listed under Mus musculus [1] was more than 100 mg/kg; in the assay listed under Mus musculus [2], 5.72 mg/kg. The Relative activity is on record as 0.83 in the assay listed under Mus musculus [3] and less than 0.14 in the assay listed under Mus musculus [4].
On the same counts, the results for `CN(C)CCCOC1=Nc2ccccc2/C(=C/C#N)c2ccccc21` are 24 mg/kg, more than 100 mg/kg, less than 0.04 and 0.59.
On the same counts, the results for `CN1CCCC(CNC2=Nc3ccccc3/C(=C/C#N)c3ccccc32)C1` (centres undefined) are approximately 46.4 mg/kg, more than 100 mg/kg, less than 0.04 and 0.3.
The matching figures for `CN1CCC(NC2=Nc3ccccc3/C(=C/C#N)c3ccccc32)CC1`: approximately 68.1 mg/kg, more than 100 mg/kg, less than 0.04 and 0.21.
With `CC1CN(C)CCN1C1=Nc2ccccc2/C(=C/C#N)c2ccccc21` (centres undefined), the median effective dose (ED50) in the assay listed under Mus musculus [1] and in the assay listed under Mus musculus [2] was approximately 21.5 mg/kg throughout. Further, the Relative activity in the assay filed under Mus musculus [3] was 0.22; in the assay filed under Mus musculus [4], 0.66.
`C[N+]1([O-])CCN(C2=Nc3ccccc3/C(=C\C#N)c3ccccc32)CC1`: the 50% effective dose (ED50) in the assay filed under Mus musculus [1] was found to be 8.75 mg/kg. For the same molecule, the Relative activity in the assay listed under Mus musculus [3] is 0.04; in the assay filed under Mus musculus [4] it was 1.61.
Regarding `N#C/C=C1/c2ccccc2N=C(N2CCN(CCN3CCOC3=O)CC2)c2ccccc21`, the ED50 in the assay filed under Mus musculus [1] is 51 mg/kg; in the assay filed under Mus musculus [2] it was 39.4 mg/kg. Further, the Relative activity was determined as 0.12 in the assay filed under Mus musculus [3] and 0.28 in the assay filed under Mus musculus [4].
As for `N#C/C=C1/c2ccccc2N=C(N2CC[N+]([O-])(CCO)CC2)c2ccccc21`, the 50% effective dose (ED50) is 39 mg/kg in the assay listed under Mus musculus [1] and 10.3 mg/kg in the assay filed under Mus musculus [2]. Besides, the figures for the Relative activity in the assay listed under Mus musculus [3] and in the assay filed under Mus musculus [4] were 0.46 and 0.36, respectively.
`N#C/C=C1/c2ccccc2N=C(NCCN2CCCCC2)c2ccccc21`: the ED50 in the assay listed under Mus musculus [1] is more than 10 mg/kg. The same molecule registered a Relative activity in the assay listed under Mus musculus [4] of less than 1.41.
As to `CCN1CCN(C2=Nc3ccccc3/C(=C/C#N)c3ccccc32)CC1`, the ED50 in the assay listed under Mus musculus [1] was more than 21.5 mg/kg; in the assay filed under Mus musculus [2] it was 2.79 mg/kg. Also, the Relative activity in the assay listed under Mus musculus [3] is 1.7; in the assay listed under Mus musculus [4], less than 0.66.
The matching figures for `C[N+]1([O-])CCCC(COC2=Nc3ccccc3/C(=C/C#N)c3ccccc32)C1` (centres undefined): more than 100 mg/kg, more than 100 mg/kg, less than 0.04 and less than 0.14.
Regarding `CN(C)CCNC1=Nc2ccccc2/C(=C/C#N)c2ccccc21`, the ED50 in the assay listed under Mus musculus [1] was more than 100 mg/kg; in the assay filed under Mus musculus [2], 15.5 mg/kg. Besides, the Relative activity was 0.31 in the assay filed under Mus musculus [3] and less than 0.14 in the assay listed under Mus musculus [4].
Turning to `CN(C)CCCNC1=Nc2ccccc2/C(=C/C#N)c2ccccc21`, the ED50 in the assay listed under Mus musculus [1] and in the assay listed under Mus musculus [2] was more than 46.4 mg/kg throughout. Moreover, the Relative activity in the assay listed under Mus musculus [3] is given as less than 0.1; in the assay listed under Mus musculus [4] it was less than 0.3.
On to `CN(C)CCOC1=Nc2ccccc2/C(=C/C#N)c2ccccc21`, for which the median effective dose (ED50) in the assay listed under Mus musculus [1] was determined as 24.9 mg/kg; in the assay filed under Mus musculus [2] it was 34.8 mg/kg. For the same molecule, the results for the Relative activity in the assay listed under Mus musculus [3] and in the assay listed under Mus musculus [4] were 0.14 and 0.57, respectively.
With `N#C/C=C1/c2ccccc2N=C(N2CCC(O)(c3ccccc3)CC2)c2ccccc21`, the 50% effective dose (ED50) in the assay filed under Mus musculus [1] was more than 100 mg/kg; in the assay filed under Mus musculus [2], more than 46.4 mg/kg. The figures for the Relative activity in the assay filed under Mus musculus [3] and in the assay filed under Mus musculus [4] were less than 0.1 and less than 0.14, respectively.

By ED50 is commonly meant the midpoint of the dose-response relation. Read a low ED50 as an effect at a small dose.
